This note sets out measurements from ChEMBL document CHEMBL4011639, “Discovery of Novel Nucleotide Prodrugs with Improved Potency Against HCV Variants Carrying NS5B S282T Mutation” (J Med Chem, 2017).

Structures are written as SMILES.

A short description of data set [1]: Drug metabolism in human HuH7 cells assessed as carboxylesterase-mediated (S)-isopropyl 2-((S)-(((2R,3R,4R,5R)-5-(4-amino-2-oxopyrimidin-1(2H)-yl)-4-fluoro-3-hydroxy-4-methyltetrahydrofuran-2-yl)methoxy)(phenoxy)phosphoryloxy)propanoate metabolite formation at 50 uM after 48 hrs by LC/MS/MS analysis. To be noted: cell-based. In kind it is ADME. The gist of the method: (§1)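 Huh-7 cells plated at 0.35 million/mL in DMEM with 10% FBS (about 1 million per well at dosing) and grown 18 h. At each time point cells were washed with cold saline and lysed in methanol with internal standard. Semiquantified by LC/MS/MS MRM as Δ mean peak-area ratio relative to t0.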

For another data set, the system named is Canis familiaris. The data set is described as follows: Toxicity in Beagle dog at 150 mg/kg, administered via oral gavage measured up to 24 hrs post dose. In kind it is organism-based, Canis lupus familiaris. As to conditions: in vivo. Put shortly: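 Six Beagle dogs (three male, three female) given one oral gavage dose of 150 mg/kg in 20% w/v hydroxypropyl-β-cyclodextrin in water. Animals watched for clinical symptoms and adverse events while plasma was sampled over 24 h.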

Data set [2] deals with Mus musculus. The data set is described as follows: Subacute toxicity in ICR mouse assessed as effect on hepatic perilobular vein at 100 to 1000 mg/kg, administered once a day via oral gavage for 14 days by hematoxylin/eosin-staining based microscopic analysis. In kind it is organism-based. To be noted: in vivo, 336 h. The gist of the method: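 Same 14-day daily oral gavage design as the subacute study (ICR mice, 5 per sex per group, 100/500/1000 mg/kg or vehicle). Liver and kidney taken after anesthesia on day 15, processed routinely, cut as 5 μm paraffin sections, stained with hematoxylin and eosin and examined microscopically.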

Data set [3] is described as follows: Half life in human liver S9 fraction at 10 uM by LC/MS/MS analysis. In kind it is ADME. The gist of the method:
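Compound at 10 μM working solution (1% DMSO, 5% MeOH in 100 mM Tris) incubated at 37 °C with human liver S9 at 1 mg protein/mL final. Reactions stopped with cold acetonitrile containing tolbutamide internal standard at 0, 5, 10, 20, 30 and 60 min. Parent measured by LC/MS/MS (MRM) as analyte/IS peak area ratio, given as percent remaining versus 0 min; half-life fitted.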

Another data set deals with T1, Liver carboxylesterase 1 (Homo sapiens, UniProt P23141).
T1 sequence (P23141 whole entry): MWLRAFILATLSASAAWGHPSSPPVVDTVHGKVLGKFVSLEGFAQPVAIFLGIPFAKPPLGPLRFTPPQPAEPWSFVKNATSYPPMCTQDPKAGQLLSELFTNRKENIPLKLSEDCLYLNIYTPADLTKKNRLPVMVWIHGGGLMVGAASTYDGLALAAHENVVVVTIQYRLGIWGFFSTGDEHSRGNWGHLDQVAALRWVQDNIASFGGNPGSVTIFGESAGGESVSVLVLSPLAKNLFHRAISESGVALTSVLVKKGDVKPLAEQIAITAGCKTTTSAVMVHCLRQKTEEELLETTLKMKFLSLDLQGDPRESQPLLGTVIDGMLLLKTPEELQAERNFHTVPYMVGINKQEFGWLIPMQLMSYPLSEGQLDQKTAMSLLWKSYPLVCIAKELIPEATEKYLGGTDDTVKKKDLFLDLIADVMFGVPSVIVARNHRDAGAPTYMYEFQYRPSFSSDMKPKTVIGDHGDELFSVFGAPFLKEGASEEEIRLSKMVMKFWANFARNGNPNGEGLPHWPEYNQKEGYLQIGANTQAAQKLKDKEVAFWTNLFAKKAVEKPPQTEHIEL
The data set is described as follows: Drug metabolism in human HuH7 cells assessed as carboxylesterase 1-mediated (S)-2-((R)-(((2R,3R,4R,5R)-5-(4-butyramido-2-oxopyrimidin-1(2H)-yl)-4-fluoro-3-hydroxy-4-methyltetrahydrofuran-2-yl)methoxy)(hydroxy)phosphorylamino)propanoic acid metabolite formation at 50 uM after 24 hrs by LC/MS/MS analysis. The format is ADME, cell-based. Put shortly: as §1

A short description of data set [4]: Cmax in Beagle dog at 150 mg/kg, administered via oral gavage measured up to 24 hrs post dose by LC/MS/MS analysis. To be noted: in vivo. The arrangement: dose 150 mg/kg, route oral. In kind it is ADME, organism-based, Canis lupus familiaris. Put shortly:
(§2)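 Beagle dogs, 3 per sex, given a single oral gavage dose of 150 mg/kg in 20% w/v hydroxypropyl-β-cyclodextrin in water, 2.5 mL/kg. K2EDTA blood taken by venipuncture at 0.5, 0.75, 1, 2, 4, 6, 8, 12 and 24 h. Plasma extracted with ice-cold acetonitrile, then LC/MS/MS in positive MRM mode with zolpidem as internal standard. Noncompartmental analysis; mean ± SD.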

Data set [5] concerns Mus musculus. The data set is described as follows: Subacute toxicity in ICR mouse assessed as mortality at 100 to 1000 mg/kg, administered once a day via oral gavage for 14 days. As to conditions: in vivo, 336 h. The format is organism-based. Put shortly:
(§3)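 ICR mice, 22−25 g, 5 per sex per group, gavaged daily for 14 days at 100, 500 or 1000 mg/kg in 30% PEG400/30% Tween 20/20% corn oil/20% water, with a vehicle control group. Observed daily for body weight change, skin and fur, inflammation and necrosis. Animals anesthetized on day 15; organ weights (liver, kidney) taken. Serum SGOT/SGPT compared with controls.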

Data set [6] has as its target Adenosine 5'-monophosphoramidase HINT1 (Homo sapiens, UniProt P49773). The data set is described as follows: Drug metabolism in human HuH7 cells assessed as HINT1-mediated ((2R,3R,4R,5R)-5-(4-butyramido-2-oxopyrimidin-1(2H)-yl)-4-fluoro-3-hydroxy-4-methyltetrahydrofuran-2-yl)methyl dihydrogen phosphate metabolite formation at 50 uM after 48 hrs by LC/MS/MS analysis. The format is ADME, cell-based. Put shortly: as §1

Data set [7] can be described thus: Acute toxicity in ICR mouse administered as a single dose via oral gavage and observed over 14 days. As to conditions: in vivo.
Data set [8] can be described thus: Drug metabolism in human HuH7 cells assessed as carboxylesterase-mediated (S)-2-((S)-(((2R,3R,4R,5R)-5-(4-amino-2-oxopyrimidin-1(2H)-yl)-4-fluoro-3-hydroxy-4-methyltetrahydrofuran-2-yl)methoxy)(hydroxy)phosphoryloxy)propanoic acid metabolite formation at 50 uM after 48 hrs by LC/MS/MS analysis. In kind it is ADME, cell-based. The gist of the method: as §1
Data set [9] has as its system Mus musculus. The data set is described as follows: Subacute toxicity in ICR mouse assessed as weight change in liver at 100 to 1000 mg/kg, administered once a day via oral gavage for 14 days. To be noted: in vivo, 336 h. In kind it is organism-based. Put shortly: as §3
The subject of data set [10] is Mus musculus. The experiment in a line: Subacute toxicity in ICR mouse assessed as weight change in kidney at 100 to 1000 mg/kg, administered once a day via oral gavage for 14 days. In kind it is organism-based. As to conditions: in vivo, 336 h. Put shortly:
as §3

Data set [11] can be described thus: Drug metabolism in human HuH7 cells assessed as ((2R,3R,4R,5R)-4-fluoro-3-hydroxy-5-(4-hydroxy-2-oxo-3,4-dihydropyrimidin-1(2H)-yl)-4-methyltetrahydrofuran-2-yl)methyl tetrahydrogen triphosphate metabolite formation at 50 uM after 48 hrs by LC/MS/MS analysis. The format is ADME, cell-based. To be noted: huh-7, 48 h. Put shortly: as §1
The nature of data set [12]: Half life in Beagle dog at 150 mg/kg, administered via oral gavage measured up to 24 hrs post dose by LC/MS/MS analysis. The format is ADME, organism-based, Canis lupus familiaris. As to conditions: in vivo. Put shortly:
as §2

A short description of data set [13]: AUClast in Beagle dog at 150 mg/kg, administered via oral gavage measured up to 24 hrs post dose by LC/MS/MS analysis. The format is ADME, organism-based, Canis lupus familiaris. To be noted: in vivo. The arrangement: dose 150 mg/kg, time < 24 hr, route oral. The gist of the method: as §2
In data set [14] the test system is Hepatitis C virus subtype 1b. The experiment in a line: Ratio of EC50 for HCV genotype 1b replicon NS5B S282T mutant to EC50 for wild type HCV genotype 1b replicon NS5B. Put shortly:
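Huh7 cells carrying wild-type or S282T mutant HCV genotype 1b replicon, 8000 cells per well, exposed to 3-fold compound dilution series (0.5% DMSO final, duplicates) for 72 h at 37 °C, 5% CO2. Replicon activity read by Bright-Glo luciferase luminescence. EC50 averaged from duplicate determinations; ratio taken as S282T EC50 over wild-type EC50.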
On the technique in general: Replicon systems follow genome replication, usually without infectious particles.

Chain of Adenosine 5'-monophosphoramidase HINT1 (P49773 whole entry): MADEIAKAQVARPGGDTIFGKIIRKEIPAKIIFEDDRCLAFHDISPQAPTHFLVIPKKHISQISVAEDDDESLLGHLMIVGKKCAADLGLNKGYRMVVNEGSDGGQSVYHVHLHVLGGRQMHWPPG

On to `CCCC(=O)Nc1ccn([C@@H]2O[C@H](CO[P@@](=O)(N[C@@H](C)C(=O)OC(C)C)Oc3ccccc3)[C@@H](O)[C@@]2(C)F)c(=O)n1`, for which the Drug metabolism result in [1] is given as “Metabolite_Detected”; on Liver carboxylesterase 1, “Metabolite_Detected”; in data set [6], “Metabolite_Notdetected”; in data set [8], “Metabolite_Detected”; in data set [11] it was “Metabolite_Notdetected”. In addition, the Activity entry in the data set with Canis familiaris, with Mus musculus [2], with Mus musculus [5], in the data set with Mus musculus [9] and in the data set on Mus musculus [10] was “Non-Toxic” in each case. Also, in data set [3], the half-life (in general, the time in which the quantity being followed falls by half) at 10 µM is 9.6 min. Also, in [4], the highest level (Cmax) was 51.3 ng/mL. Moreover, the NOAEL (commonly the highest tested level that showed no adverse finding) at 336 h in [7] was > 1800 mg/kg. Besides, in [12], the half-life is 14.2 h. Besides, in data set [13], the exposure AUC(0-t) (as a rule, the area under the concentration-time curve up to a stated or last time point) at 24 h is 248 ng·h/mL. Further, the Ratio EC50 in [14] was found to be 3.2.
